Data published in paper PMC2900318 (Bioorganic & medicinal chemistry letters, 2009).
≈ marks a conversion by molar mass, not a printed value.

Assays:
[1] = molecular target: T1, human sEH (Homo sapiens, UniProt P34913); test: Inhibition of human sEH, kinetic fluorescent assay; assay type: biochemical; settings: for Fold better inhibitory activity against sEH: salicylic acids vs benzoic acids 14 and 15, respectively
T1 sequence (P34913 1-555): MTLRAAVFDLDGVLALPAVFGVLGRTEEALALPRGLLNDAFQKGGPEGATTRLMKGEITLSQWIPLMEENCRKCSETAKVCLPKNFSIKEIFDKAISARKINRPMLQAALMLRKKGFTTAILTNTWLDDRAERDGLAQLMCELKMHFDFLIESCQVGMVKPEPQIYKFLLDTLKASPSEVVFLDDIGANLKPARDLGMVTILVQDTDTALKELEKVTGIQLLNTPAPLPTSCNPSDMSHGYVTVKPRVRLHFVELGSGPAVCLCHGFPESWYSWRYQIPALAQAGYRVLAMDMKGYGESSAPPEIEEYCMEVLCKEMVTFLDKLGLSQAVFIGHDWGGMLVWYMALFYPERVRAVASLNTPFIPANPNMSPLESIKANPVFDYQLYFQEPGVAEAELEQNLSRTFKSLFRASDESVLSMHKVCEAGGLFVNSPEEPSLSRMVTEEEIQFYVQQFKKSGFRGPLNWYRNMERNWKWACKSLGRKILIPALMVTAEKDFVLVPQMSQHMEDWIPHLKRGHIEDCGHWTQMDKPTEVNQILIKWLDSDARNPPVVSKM

[2] = Octanol/buffer partition, experimental logP; assay type: physicochemical; settings: for Concentration in buffer: 0.1 M sodium phosphate buffer (pH 7.4) vs buffer saturated 1-octanol; for Concentration in octanol: buffer saturated 1-octanol vs 0.1 M sodium phosphate buffer (pH 7.4)
[3] = In vitro stability with human liver S9 incubation with or without NADPH; assay type: in vitro ADME; settings: for Parent compound remaining after the reaction / Level of the corresponding acid metabolite: human hepatic S9, 60 min; for Parent compound remaining after the reaction: with or without NADPH; for Level of the corresponding acid metabolite: metabolites 15 and 27, respectively
[4] = molecular target: T1, human sEH; settings: statement in words; cited from earlier work
[5] = Chemical stability; assay type: physicochemical; settings: 40 mM NaOH; 22 °C
Method in brief: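 The test compound was incubated in alkaline solution (40 mM NaOH) at 22 °C. Hydrolysis was followed over time as conversion to the corresponding phenol.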

[6] = molecular target: T2, COX-1 (Ovis aries, UniProt P05979); test: COX-1 fluorescent inhibitor screening assay kit; assay type: biochemical; settings: at 10 μM
T2 sequence (P05979 25-600): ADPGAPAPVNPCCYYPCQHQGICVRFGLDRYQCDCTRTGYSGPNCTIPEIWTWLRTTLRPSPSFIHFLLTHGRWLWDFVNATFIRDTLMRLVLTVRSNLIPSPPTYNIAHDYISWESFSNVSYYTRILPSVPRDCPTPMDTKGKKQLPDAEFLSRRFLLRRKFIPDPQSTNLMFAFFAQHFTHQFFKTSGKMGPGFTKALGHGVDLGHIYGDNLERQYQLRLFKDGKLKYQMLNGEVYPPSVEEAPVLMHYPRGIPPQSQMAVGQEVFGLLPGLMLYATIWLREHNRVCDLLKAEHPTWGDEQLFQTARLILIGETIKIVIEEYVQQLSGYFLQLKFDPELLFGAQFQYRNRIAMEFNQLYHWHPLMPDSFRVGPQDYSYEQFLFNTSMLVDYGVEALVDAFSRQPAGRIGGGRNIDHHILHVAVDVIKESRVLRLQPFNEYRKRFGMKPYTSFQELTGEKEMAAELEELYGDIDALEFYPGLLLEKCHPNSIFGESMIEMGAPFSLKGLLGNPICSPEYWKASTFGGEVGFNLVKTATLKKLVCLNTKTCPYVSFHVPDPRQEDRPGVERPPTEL

[7] = Blood levels after oral administration to dog; assay type: in vivo; settings: oral gavage 0.3 mg/kg in tri-olein rich oil
Method in brief: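 Dogs received the test compound as a single oral gavage dose of 0.3 mg/kg in tri-olein rich oil. Blood concentrations were followed over time to give concentration–time profiles.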

[8] = molecular target: T3, COX-2 (Homo sapiens, UniProt P35354); test: COX-2 fluorescent inhibitor screening assay kit; assay type: biochemical; settings: at 10 μM
T3 sequence (P35354 18-604): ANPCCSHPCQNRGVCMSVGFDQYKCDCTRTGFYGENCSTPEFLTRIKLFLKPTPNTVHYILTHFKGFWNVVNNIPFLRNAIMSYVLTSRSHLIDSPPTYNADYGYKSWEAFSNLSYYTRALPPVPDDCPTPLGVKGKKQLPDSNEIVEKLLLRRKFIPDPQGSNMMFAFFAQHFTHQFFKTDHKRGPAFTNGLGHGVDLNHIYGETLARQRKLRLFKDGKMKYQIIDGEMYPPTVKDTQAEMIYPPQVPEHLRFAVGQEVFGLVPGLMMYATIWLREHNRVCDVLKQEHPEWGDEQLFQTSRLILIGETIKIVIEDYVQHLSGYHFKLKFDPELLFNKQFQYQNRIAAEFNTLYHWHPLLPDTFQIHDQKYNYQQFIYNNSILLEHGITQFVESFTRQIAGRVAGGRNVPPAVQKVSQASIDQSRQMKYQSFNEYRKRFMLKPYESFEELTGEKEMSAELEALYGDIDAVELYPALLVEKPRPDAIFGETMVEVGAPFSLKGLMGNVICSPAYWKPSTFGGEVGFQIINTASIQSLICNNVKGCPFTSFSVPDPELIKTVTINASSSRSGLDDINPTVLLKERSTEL

[9] = Solubility in water; assay type: physicochemical

O=C(Nc1ccccc1O)NC12CC3CC(CC(C3)C1)C2 [Compound 2]
Fold reduction of inhibitory potency against human sEH ([1]; ortho hydroxy vs non-functionalized compound 1 / meta, para isomers): roughly 10 fold

COC(=O)c1ccc(NC(=O)NC23CC4CC(CC(C4)C2)C3)cc1 [Compound 13]
Concentration in buffer [2]: <0.3 µM | Concentration in octanol [2]: 2445 µM | Parent compound remaining after the reaction [3]: ≥ 90% | Level of the corresponding acid metabolite [3]: below the limit of detection

O=C(NC12CC3CC(CC(C3)C1)C2)NC12CC3CC(CC(C3)C1)C2 [N,N′-bisadamantyl urea]
Inhibition towards sEH [4]: strong inhibition

CC(=O)Oc1ccc(NC(=O)NC23CC4CC(CC(C4)C2)C3)cc1 [Compound 10]
Time to complete conversion to the corresponding phenol 4 [5]: less than 15 min | Hydrolysis to the corresponding phenol 4 ([3]; human hepatic S9, in an hour): hydrolyzed completely

COC(=O)c1ccc(NC(=O)NC23CC4CC(CC(C4)C2)C3)cc1O [Compound 28]
Inhibition of COX-1 [6]: not able to show any inhibition | Blood concentration [7]: higher than that of the classical sEH inhibitor AUDA | Inhibition of COX-2 [8]: not able to show any inhibition | Concentration in buffer [2]: <0.3 µM | Concentration in octanol [2]: 3886 µM | IC50 [1]: ~3 nM | Parent compound remaining after the reaction [3]: ≥ 90% | Level of the corresponding acid metabolite [3]: below the limit of detection

O=C(Nc1ccc(O)c(C(=O)O)c1)NC12CC3CC(CC(C3)C1)C2 [Compound 25]
Fold better inhibitory activity against sEH [1]: 3 fold

O=C(Nc1cccc(C(=O)N2CCC(N3CCOCC3)CC2)c1)NC12CC3CC(CC(C3)C1)C2 [Compound 17]
solubility ([9]; sodium phosphate buffer, pH 7.4): 10000 µg/mL (≈ 21.4 mM) | Concentration in octanol [2]: 2720 µM

O=C(Nc1ccc(OC(=O)c2ccccc2)cc1)NC12CC3CC(CC(C3)C1)C2 [Compound 11]
Time to complete conversion to the corresponding phenol 4 [5]: less than 15 min | Parent compound remaining after the reaction [3]: 30%

O=C(Nc1ccc(C(=O)O)cc1)NC12CC3CC(CC(C3)C1)C2 [Compound 15]
Fold less active towards sEH ([1]; vs un-substituted phenyl 1 or the corresponding ester 13): 83 fold

O=C(Nc1ccc(C(=O)O)c(O)c1)NC12CC3CC(CC(C3)C1)C2 [Compound 27]
Blood concentration [7]: no 27 was detected | Fold more soluble in water ([9]; compared to 17 (so in the source)): 20 fold | Concentration in buffer [2]: 39 µM | Concentration in octanol [2]: 1641 µM | Fold better inhibitory activity against sEH [1]: 20 fold

COC(=O)c1cc(NC(=O)NC23CC4CC(CC(C4)C2)C3)ccc1O [Compound 26]
Fold increase in metabolic stability ([3]; human liver S9, compared to 12): 10 fold
